Tests used:
MKN-45 = assay: Cytotoxicity of compound against human gastric adenocarcinoma cell line (MKN 45); type: functional, cell-based
In short: (§1)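 MTT assay: compounds dissolved in DMSO at 1 mM (stock), diluted in RPMI-FCS to various concentrations; single-cell suspensions treated at 37 °C, 5% CO2 for 4 days; MTT added for further 4 h, acid–isopropanol added, OD read at 540 nm. Fractional inhibition = 1 − OD sample/control; IC50 from Chou median-effect analysis; mean of triplicate experiments.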

PC-14 = assay: Cytotoxicity of compound against human lung adenocarcinoma cell line (PC14); type: functional, cell-based; in short: as §1

Compound | IC50 (MKN-45; Homo sapiens, MKN-45) | IC50 (PC-14; Homo sapiens, PC-14) | IC50 (MKN-45; mkn-45) | IC50 (PC-14; pc-14)
CCc1nc2c(nc1C)C(=O)c1nccnc1C2=O | 13 µM | 67.5 µM |  | 
COc1cccc2c1C(=O)c1c(O)c3c(c(O)c1C2=O)C[C@@](O)(C(=O)CO)C[C@@H]3O[C@H]1C[C@H](N)[C@H](O)[C@H](C)O1 [DOXORUBICIN] | 3.13 µM | 0.29 µM |  | 
Cc1nc2c(n1-c1ccc(Br)cc1)C(=O)c1nccnc1C2=O | 1.3 µM | 45.5 µM |  | 
Cc1nc2c(n1C)C(=O)c1nccnc1C2=O | 34.1 µM | 38.7 µM |  | 
O=C1c2nccnc2C(=O)c2nccnc21 | 20.1 µM | 76.2 µM |  | 
CCn1c(C)nc2c1C(=O)c1nccnc1C2=O | 93.1 µM | 130 µM |  | 
Cc1nc2c(n1C(C)C)C(=O)c1nccnc1C2=O | 61.1 µM | 78.3 µM |  | 
Cc1nc2c(nc1C)C(=O)c1nccnc1C2=O | 16.7 µM | 74 µM |  | 
CCc1nc2c(nc1CC)C(=O)c1nccnc1C2=O | 7.61 µM | 20.5 µM |  | 
O=C1c2nccnc2C(=O)c2nc(-c3ccccc3)c(-c3ccccc3)nc21 | 82.5 µM | 120 µM |  | 
Cc1nc2c(n1-c1ccccc1)C(=O)c1nccnc1C2=O | 22.8 µM | 125 µM |  | 
CISPLATIN |  |  | 86.5 µM | 3.87 µM
Cc1nc2c([nH]1)C(=O)c1nccnc1C2=O | 19.8 µM | 82.5 µM |  | 
